In the library only some 2% were active in any assay of this set; here they are far more common.
eIF4H inh: human eIF4H binding inhibitors, primary screen, translation initiation inhibitor project, biochemical, uHTS, fluorescence polarization; eIF4H fluorescence polarization binding assay; inhibition, % at 35 µM; 290,000 compounds, 0.94% hits; call rule not given here;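 also: calls also rest on retests at 20 µM and on dose response follow-up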
HCV core dimer: inhibitors of HCV core protein dimerization, primary screen, biochemical, TR-FRET, high-throughput. TR-FRET GST/Flag-core106 dimerization, 1536-well. AID 1899, 2009. inhibition, % at 5 µM. 300,000 compounds, 0.33% hits;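 active = inhibition above the mean of all tested compounds plus 3 SD, set per screening campaign, cut at about 45% in these data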
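System: GST-tagged and Flag-tagged HCV core protein residues 1-106 / Input: core106 proteins, GST 13.5 nM and Flag 17 nM / Buffer or medium: KF-containing HEPES buffer, pH 7.45, DTT, CHAPS, BSA / Probe or stimulus: Eu-anti-GST and XL665-anti-Flag labelled anti-tag antibodies / Schedule: 4 h, 22.5 °C incubation / Technique: TR-FRET 671 and 617 nm emission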
DNA FID counter-1: compounds displacing fluorescent DNA intercalator, primary screen, artefact control for HCV NS3 helicase inhibitor project, biochemical, FID fluorescence. inhibition, % at 7.9 µM. 290,000 compounds, 0.17% hits. DNA fluorescent intercalator displacement. AID 1845, 2009;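 also: higher means more ethidium bromide displaced from hairpin DNA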
HCV NS3 hel inh: inhibitors of HCV NS3 helicase, primary screen, biochemical, Cy5 molecular beacon fluorescence | 290,000 compounds, 0.56% hits | inhibition, % at 10.9 µM | Hepatitis C virus NS3 helicase | AID 1800, 2009 | NS3 helicase DNA unwinding;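 active = inhibition above the mean of all tested compounds plus 3 SD, set per campaign, cut at about 35% in these data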
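System: Hepatitis C virus NS3 helicase domain fragment enzyme | Reagent: Annealed dual-labelled DNA beacon duplex, ATP-started | Compound dosing: 10.9 µM single point, 0.8% DMSO | Incubation: 1 h reaction at 25 °C, ATP-initiated | Technique: Cy5 fluorescence | Evaluation: Percent inhibition from t60/t0 fluorescence ratio | Benchmarks: Low DMSO, high thioflavine S at 110 µM | Replication: Singlicate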
PABP FP inh: PABP poly(A) RNA binding inhibitors, primary screen, biochemical, fluorescence polarization, uHTS. Polyadenylate-binding protein 1 (Homo sapiens), P11940. inhibition, % at 35 µM. 290,000 compounds, 1% hits; call rule not given here;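 also: calls also rest on retests at 20 µM and on dose response follow-up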
MLLE-PAM2 inh: inhibitors of PABP1 MLLE–PAM2 peptide binding, primary screen, biochemical, fluorescence polarization, FITC-PAM2, GST-MLLE. inhibition, % at 20 µM. 360,000 compounds, 0.36% hits. AID 588489, 2011; in the data active = inhibition above about 35%, passing the limit was not always enough
NS3 helicase cf: HCV NS3 helicase inhibitors, retest, confirmation, biochemical, Cy5 molecular beacon fluorescence, triplicate; shares compounds with HCV NS3 hel inh; NS3 helicase DNA unwinding; inhibition, % at 10.9 µM; 1,600 compounds, 31% hits; AID 1943, 2009;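 active = inhibition above the mean of all tested compounds plus 3 SD, cutoff set per campaign, cut at about 36% in these data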
DNA FID counter-2: compounds displacing fluorescent DNA intercalator, artefact control for HCV NS3 helicase inhibitor project, biochemical, FID fluorescence, triplicate | shares compounds with HCV NS3 hel inh | DNA fluorescent intercalator displacement | inhibition, % at 7.9 µM | 1,600 compounds, 4% hits | AID 1945, 2009;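 also: higher means more displacement of ethidium bromide from the DNA hairpin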
Of the large screens only hits and unclear results are named; the others gave an inactive call (follow-up assays come after a bar, where shown). Rule as the data show it, unless noted: active = inhibition above about 37%; inactive = the rest.

C[C@H](CO)N1C[C@H](C)[C@@H](CN(C)C(=O)Oc2ccccc2)OCc2cnnn2CCCC1=O	none (no result: eIF4H inh, HCV core dimer, DNA FID counter-1, HCV NS3 hel inh, PABP FP inh)
COc1ccc(CNCCc2cccc(F)c2)c2ccccc12	none (no result: HCV core dimer, MLLE-PAM2 inh)
Cc1cccc(-n2c(/C=C/c3ccc([N+](=O)[O-])o3)nc3ccccc3c2=O)c1	HCV NS3 hel inh 61.4 | NS3 helicase cf inactive | DNA FID counter-2 inactive
O=C(NCC1=C(c2ccc3ccccc3c2)C[C@@H]2CC[C@H]1N2Cc1ccco1)c1ccc([N+](=O)[O-])cc1	none (no result: eIF4H inh, HCV core dimer, DNA FID counter-1, HCV NS3 hel inh, PABP FP inh)
CN(C)c1ccc(N=Cc2c(O)n(CCC3=CCCCC3)c(=O)[nH]c2=O)cc1	HCV NS3 hel inh 40.0 | NS3 helicase cf inactive | DNA FID counter-2 inactive
O=C1NCN(c2ccccc2)C12CCN(C(c1ccccc1)c1nnnn1C1CCCC1)CC2 (stereo not given)	none (no result: eIF4H inh, HCV core dimer, DNA FID counter-1, HCV NS3 hel inh, PABP FP inh)
Cn1cccc1/C=C1/C(=O)NC(=S)N(Cc2ccc(F)cc2)C1=O	HCV core dimer 66.3, HCV NS3 hel inh 44.6 | NS3 helicase cf 77.7 | DNA FID counter-2 inactive
CN(C)C1C(=O)C(C(N)=O)=C(O)C2(O)C(=O)C3=C(O)c4c(O)cccc4C(C)(O)C3CC12 (stereo not given)	eIF4H inh 81.3, HCV NS3 hel inh 42.5, PABP FP inh 55.9 | NS3 helicase cf inactive | DNA FID counter-2 inactive
COc1ccccc1N1C(=O)CC(=O)NC1=O	eIF4H inh inconclusive, PABP FP inh inconclusive
Cc1ccccc1-n1c(O)c(C=Nc2ccc(N(C)C)cc2)c(=O)[nH]c1=O	HCV NS3 hel inh 42.5 | NS3 helicase cf inactive | DNA FID counter-2 inactive
O=c1[nH]c(=S)[nH]c(O)c1N=Nc1ccc2c(c1)OCCO2	eIF4H inh inconclusive, PABP FP inh inconclusive
COC(=O)C1=C(c2ccc(F)cc2F)C[C@@H]2CC[C@H]1N2C(=O)N1CCCC1	none (no result: eIF4H inh, HCV core dimer, DNA FID counter-1, HCV NS3 hel inh, PABP FP inh)
O=C1NC(=S)NC(=O)C1=Cc1ccc(Br)s1	HCV NS3 hel inh 44.7 | NS3 helicase cf 56.4 | DNA FID counter-2 inactive
Cn1cc(C=C2C(=O)NC(=O)NC2=O)c2ccccc21	eIF4H inh inconclusive, PABP FP inh inconclusive
O=C(O)c1ccccc1NC(=O)N1C[C@H]2C[C@@H](C1)c1cccc(=O)n1C2	HCV NS3 hel inh 42.3 | NS3 helicase cf inactive | DNA FID counter-2 inactive
O=c1[nH]c(=S)n(-c2ccc(Br)cc2)c(O)c1C=Nc1ccc(N2CCOCC2)cc1	HCV NS3 hel inh 37.2 | NS3 helicase cf inactive | DNA FID counter-2 inactive
O=c1[nH]c(=S)n(CCC2=CCCCC2)c(O)c1/C=N/N1CCOCC1	HCV NS3 hel inh 41.0 | NS3 helicase cf inactive | DNA FID counter-2 inactive
CC(=O)N1CCN(c2ccc(N=Cc3c(O)n(-c4ccc(Cl)cc4)c(=O)[nH]c3=O)cc2)CC1	HCV NS3 hel inh 43.4 | NS3 helicase cf inactive | DNA FID counter-2 inactive
CN(C)[C@@H]1C(=O)C(C(N)=O)=C(O)[C@@]2(O)C(=O)C3=C(O)c4c(O)ccc(Cl)c4[C@@](C)(O)C3C[C@@H]12 (stereo not given in full)	none (no result: HCV core dimer)
CN1C(=O)/C(=C\c2ccc(Br)s2)C(=O)NC1=S	none
O=C(O)Cn1cc(/C=C2\C(=O)NC(=O)N(c3ccc(Br)cc3)C2=O)c2ccccc21	eIF4H inh inconclusive, HCV NS3 hel inh 49.0, PABP FP inh inconclusive | NS3 helicase cf inactive | DNA FID counter-2 inactive
C[C@]12CCC3C(CC[C@H]4C[C@@H](O)CC[C@]34C)C1C[C@@H](O)[C@@H]2O (stereo not given in full)	none (no result: eIF4H inh, HCV core dimer, DNA FID counter-1, HCV NS3 hel inh, PABP FP inh)
COc1cc(/C=C2\C(=O)NC(=O)N(c3ccccc3)C2=O)cc(OC)c1OC	none
Cc1ccc(OP(=O)(O)Oc2ccc(C)cc2)cc1	none (no result: eIF4H inh, PABP FP inh)
CCN(CC)C(=O)c1ccc2c(c1)C1C=CCC1C(C(=O)O)N2 (stereo not given)	eIF4H inh 85.4, HCV NS3 hel inh 41.9, PABP FP inh 64.7 (no result: HCV core dimer) | NS3 helicase cf 85.7 | DNA FID counter-2 inactive
Cc1c2ccncc2c(C)c2c1[nH]c1ccccc12	DNA FID counter-1 53.8, HCV NS3 hel inh 41.9 | NS3 helicase cf 57.0 | DNA FID counter-2 82.5
CC(C)(C)C1(CCO)C(=O)NC(=S)NC1=O	none (no result: eIF4H inh, HCV core dimer, DNA FID counter-1, HCV NS3 hel inh, PABP FP inh)
NNC(=O)CN1C(=O)CN=C(c2ccccc2)c2cc(Br)ccc21	HCV NS3 hel inh 53.7 | NS3 helicase cf inactive | DNA FID counter-2 inactive
O=c1[nH]c(=O)n(CCC2=CCCCC2)c(O)c1/C=N/N1CCOCC1	none
COc1cc(N2CCOCC2)ccc1/C=C1\C(=O)NC(=O)N(C2CCCCC2)C1=O	eIF4H inh inconclusive
O=c1[nH]c(=S)n(-c2ccccc2F)c(O)c1C=Nc1ccc(N2CCOCC2)cc1	HCV NS3 hel inh 54.1 | NS3 helicase cf inactive | DNA FID counter-2 inactive
Cc1cccc(NP2(=O)NCCCN2)c1	none (no result: eIF4H inh, HCV core dimer, DNA FID counter-1, HCV NS3 hel inh, PABP FP inh)
CN1CCc2cc3c(c4c2C1Cc1ccccc1-4)OCO3 (stereo not given)	eIF4H inh inconclusive, HCV NS3 hel inh 44.3, PABP FP inh inconclusive | NS3 helicase cf inactive | DNA FID counter-2 82.2
CC(C)c1ccc(-n2c(O)c(/C=N/NC(=O)c3ccccc3O)c(=O)[nH]c2=S)cc1	HCV NS3 hel inh 74.2 | NS3 helicase cf 74.0 | DNA FID counter-2 inactive
CC(C)CN1Cc2ccccc2-n2nncc2C1	none (no result: eIF4H inh, HCV core dimer, DNA FID counter-1, HCV NS3 hel inh, PABP FP inh)

High-throughput results from PubChem.
